In ChEMBL document CHEMBL3797182, “In vitro evaluation of imidazo[4,5-c]quinolin-2-ones as gametocytocidal antimalarial agents” (Bioorg Med Chem Lett, 2016):

Columns and labels:
[1] = tested on: Plasmodium falciparum; test: Antimalarial activity against chloroquine-sensitive asexual blood stage of Plasmodium falciparum 3D7 infected in RBC after 72 hrs by SYBR Green assay; format: functional, organism-based; details: 3D7, 72 h
In short: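 Asexual blood-stage P. falciparum 3D7 (chloroquine-sensitive) parasites. 1536-well format, 11-point dose-response, duplicate tests. Torin 2 served as positive control and DMSO as negative control.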

[2] = tested on: Plasmodium falciparum; test: Gametocytocidal activity against chloroquine-sensitive late gametocytic stage (III to V) of Plasmodium falciparum 3D7 after 72 hrs by Alamar Blue assay; format: functional, organism-based; details: 3D7, 72 h
In short: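 Late-stage (III–V) P. falciparum 3D7 gametocytes. AlamarBlue redox indicator reads cytosolic metabolic activity as a measure of gametocyte viability. 1536-well format, 11-point dose-response, duplicates. Torin 2 positive control, DMSO negative control.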

[3] = tested on: HepG2; test: Cytotoxicity against human HepG2 cells assessed as cell viability after 24 hrs; format: cell-based; details: HepG2, 24 h
In short: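 HepG2 cell viability as general cytotoxicity. 1536-well, 11-point dose-response in duplicate, top concentration 46 μM. Torin 2 positive control, DMSO negative control.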

[4] = tested on: Plasmodium falciparum; test: Selectivity ratio of IC50 for chloroquine-sensitive late gametocytic stage (III to V) of Plasmodium falciparum 3D7 to IC50 for chloroquine-sensitive asexual blood stage of Plasmodium falciparum 3D7; format: functional

Compound: Nc1cccc(-c2ccc3ncc4[nH]c(=O)n(-c5cccc(C(F)(F)F)c5)c4c3c2)c1
- IC50 [1]: 275 nM
- IC50 [2]: 637 nM
- IC50 [3]: 6170 nM
- Ratio IC50 [4]: 1

Compound: Cn1c(=O)n(-c2cccc(C(F)(F)F)c2)c2c3cc(-c4ccc(O)cc4)ccc3ncc21
- IC50 [1]: 114 nM
- IC50 [2]: 229 nM
- IC50 [3]: 2330 nM
- Ratio IC50 [4]: 1

Compound: CCn1c(=O)n(-c2cccc(C(F)(F)F)c2)c2c3cc(-c4ccc(N)nc4)ccc3ncc21
- IC50 [1]: 183 nM
- IC50 [2]: 205 nM
- IC50 [3]: 3680 nM

Compound: Cn1c(=O)n(-c2cccc(C(F)(F)F)c2)c2c3cc(-c4cccc(N)c4)ccc3ncc21
- IC50 [1]: 77 nM
- IC50 [2]: 145 nM
- IC50 [3]: 13900 nM
- Ratio IC50 [4]: 1

Compound: Cn1c(=O)n(-c2ccc(C(F)(F)F)cc2)c2c3cc(-c4ccc(N)nc4)ccc3ncc21
- IC50 [1]: 104 nM
- IC50 [2]: 237 nM
- IC50 [3]: > 45000 nM

Compound: Cc1ccc(-c2ccc3ncc4[nH]c(=O)n(-c5cccc(C(F)(F)F)c5)c4c3c2)cn1
- IC50 [1]: 180 nM
- IC50 [2]: 320 nM
- IC50 [3]: > 45000 nM

Compound: Cn1c(=O)n(-c2ccc(C#N)cc2)c2c3cc(-c4ccc(N)nc4)ccc3ncc21
- IC50 [1]: 98 nM
- IC50 [2]: 118 nM
- IC50 [3]: > 45000 nM

Compound: COc1cccc(-n2c(=O)n(C)c3cnc4ccc(-c5ccc(N)nc5)cc4c32)c1
- IC50 [1]: 88 nM
- IC50 [2]: 126 nM
- IC50 [3]: 2530 nM

Compound: O=c1[nH]c2cnc3ccc(-c4ccccc4)cc3c2n1-c1cccc(C(F)(F)F)c1
- IC50 [1]: 4040 nM
- IC50 [2]: 18400 nM
- IC50 [3]: > 45000 nM
- Ratio IC50 [4]: 4.6

Compound: Cn1c(=O)n(-c2cccc(C(F)(F)F)c2)c2c3cc(-c4ccc(O)nc4)ccc3ncc21
- IC50 [1]: 158 nM
- IC50 [2]: 294 nM
- IC50 [3]: 23500 nM

Compound: NS(=O)(=O)c1ccc(-c2ccc3ncc4[nH]c(=O)n(-c5cccc(C(F)(F)F)c5)c4c3c2)cc1
- IC50 [1]: 948 nM
- IC50 [2]: 2330 nM
- IC50 [3]: > 45000 nM
- Ratio IC50 [4]: 1

Compound: O=c1[nH]c2cnc3ccc(-c4ccc(Cl)cc4)cc3c2n1-c1cccc(C(F)(F)F)c1
- IC50 [1]: 1690 nM
- IC50 [2]: 3560 nM
- IC50 [3]: > 45000 nM
- Ratio IC50 [4]: 1

Compound: Cn1c(=O)n(-c2cccc(C(F)(F)F)c2)c2c3cc(-c4ccncc4)ccc3ncc21
- IC50 [1]: 93 nM
- IC50 [2]: 359 nM
- IC50 [3]: 1730 nM

Compound: Cn1c(=O)n(-c2cccc(C(F)(F)F)c2)c2c3cc(-c4ccc(N)cc4)ccc3ncc21
- IC50 [1]: 86 nM
- IC50 [2]: 87 nM
- IC50 [3]: 5530 nM
- Ratio IC50 [4]: 1

Compound: Cn1c(=O)n(-c2cccc(C(F)(F)F)c2)c2c3cc(-c4cnc5ccccc5c4)ccc3ncc21
- IC50 [1]: 5780 nM
- IC50 [2]: 5270 nM
- IC50 [3]: 31600 nM

Compound: COc1ccc(-n2c(=O)n(C)c3cnc4ccc(-c5ccc(N)nc5)cc4c32)cc1
- IC50 [1]: 47 nM
- IC50 [2]: 148 nM
- IC50 [3]: 2340 nM

Compound: Cn1c(=O)n(-c2cccc(C(F)(F)F)c2)c2c3cc(-c4ccc(S(N)(=O)=O)cc4)ccc3ncc21
- IC50 [1]: 452 nM
- IC50 [2]: 816 nM
- IC50 [3]: > 45000 nM
- Ratio IC50 [4]: 1

Compound: Nc1ccc(-c2ccc3ncc4[nH]c(=O)n(-c5cccc(C(F)(F)F)c5)c4c3c2)cn1
- IC50 [1]: 91 nM
- IC50 [2]: 97 nM
- IC50 [3]: 3110 nM

Compound: CC(=O)Nc1ccc(-c2ccc3ncc4c(c3c2)n(-c2cccc(C(F)(F)F)c2)c(=O)n4C)cn1
- IC50 [1]: 25 nM
- IC50 [2]: 42 nM
- IC50 [3]: 3980 nM

Compound: O=c1[nH]c2cnc3ccc(-c4ccc5[nH]cnc5c4)cc3c2n1-c1cccc(C(F)(F)F)c1
- IC50 [1]: 214 nM
- IC50 [2]: 347 nM
- IC50 [3]: 3240 nM

Compound: Cn1c(=O)n(-c2cccc(C(F)(F)F)c2)c2c3cc(-c4ccc5[nH]cnc5c4)ccc3ncc21
- IC50 [1]: 65 nM
- IC50 [2]: 157 nM
- IC50 [3]: 2630 nM

Compound: O=c1[nH]c2cnc3ccc(-c4cnc5ccccc5c4)cc3c2n1-c1cccc(C(F)(F)F)c1
- IC50 [1]: 15400 nM
- IC50 [2]: 2350 nM
- IC50 [3]: > 45000 nM

Compound: Nc1ncc(-c2ccc3ncc4[nH]c(=O)n(-c5cccc(C(F)(F)F)c5)c4c3c2)cn1
- IC50 [1]: 213 nM
- IC50 [2]: 450 nM
- IC50 [3]: 2540 nM

Compound: O=c1[nH]c2cnc3ccc(-c4ccc(O)cc4)cc3c2n1-c1cccc(C(F)(F)F)c1
- IC50 [1]: 781 nM
- IC50 [2]: 1470 nM
- IC50 [3]: 4060 nM
- Ratio IC50 [4]: 1

Compound: Nc1ccc(-c2ccc3ncc4[nH]c(=O)n(-c5cccc(C(F)(F)F)c5)c4c3c2)cc1
- IC50 [1]: 283 nM
- IC50 [2]: 3270 nM
- IC50 [3]: 7230 nM
- Ratio IC50 [4]: 11.6

Compound: Cn1c(=O)n(C2CC2)c2c3cc(-c4ccc(N)nc4)ccc3ncc21
- IC50 [1]: 1160 nM
- IC50 [2]: 865 nM
- IC50 [3]: 11400 nM

Compound: CS(=O)(=O)c1ccc(-c2ccc3ncc4[nH]c(=O)n(-c5cccc(C(F)(F)F)c5)c4c3c2)cc1
- IC50 [1]: 1160 nM
- IC50 [2]: 1110 nM
- IC50 [3]: > 45000 nM
- Ratio IC50 [4]: 1

Compound: O=c1[nH]c2cnc3ccccc3c2n1-c1cccc(C(F)(F)F)c1
- IC50 [1]: 5030 nM
- IC50 [2]: 7460 nM
- IC50 [3]: > 45000 nM

Compound: Cc1ccc(-c2ccc3ncc4[nH]c(=O)n(-c5cccc(C(F)(F)F)c5)c4c3c2)cc1
- IC50 [1]: 5190 nM
- IC50 [2]: 7050 nM
- IC50 [3]: > 45000 nM
- Ratio IC50 [4]: 1

Compound: Cc1ccc(-c2ccc3ncc4c(c3c2)n(-c2cccc(C(F)(F)F)c2)c(=O)n4C)cn1
- IC50 [1]: 21 nM
- IC50 [2]: 81 nM
- IC50 [3]: 14500 nM

Compound: Cn1c(=O)n(-c2ccccc2)c2c3cc(-c4ccc(N)nc4)ccc3ncc21
- IC50 [1]: 69 nM
- IC50 [2]: 219 nM
- IC50 [3]: 6540 nM

Compound: N#Cc1cccc(-c2ccc3ncc4[nH]c(=O)n(-c5cccc(C(F)(F)F)c5)c4c3c2)c1
- IC50 [1]: 874 nM
- IC50 [2]: 2790 nM
- IC50 [3]: > 45000 nM
- Ratio IC50 [4]: 1

Compound: Nc1ccc(-c2ccc3ncc4[nH]c(=O)n(-c5ccc(C(F)(F)F)cc5)c4c3c2)cn1
- IC50 [1]: 530 nM
- IC50 [2]: 576 nM
- IC50 [3]: > 45000 nM

Compound: O=c1[nH]c2cnc3ccc(-c4ccncc4)cc3c2n1-c1cccc(C(F)(F)F)c1
- IC50 [1]: 313 nM
- IC50 [2]: 1140 nM
- IC50 [3]: 1500 nM

Compound: CC(=O)Nc1ccc(-c2ccc3ncc4[nH]c(=O)n(-c5cccc(C(F)(F)F)c5)c4c3c2)cn1
- IC50 [1]: 81 nM
- IC50 [2]: 186 nM
- IC50 [3]: > 45000 nM

Compound: Cn1c(=O)n(-c2cccc(C(F)(F)F)c2)c2c3cc(-c4ccc(N)nc4)ccc3ncc21
- IC50 [1]: 7 nM
- IC50 [2]: 28 nM
- IC50 [3]: 2600 nM
- Ratio IC50 [4]: 4

Compound: Cn1c(=O)n(-c2cccc(C(F)(F)F)c2)c2c3cc(-c4cnc(N)nc4)ccc3ncc21
- IC50 [1]: 17 nM
- IC50 [2]: 52 nM
- IC50 [3]: 1330 nM

Compound: O=c1[nH]c2cnc3ccc(-c4ccc(O)nc4)cc3c2n1-c1cccc(C(F)(F)F)c1
- IC50 [1]: 412 nM
- IC50 [2]: 4630 nM
- IC50 [3]: > 45000 nM

Compound: Cn1c(=O)n(-c2cccc(C(F)(F)F)c2)c2c3ccccc3ncc21
- IC50 [1]: 17000 nM
- IC50 [2]: 3640 nM
- IC50 [3]: > 45000 nM

Compound: Cn1c(=O)n(-c2cccc(C(F)(F)F)c2)c2c3cc(-c4cccnc4)ccc3ncc21
- IC50 [1]: 95 nM
- IC50 [2]: 236 nM
- IC50 [3]: 10300 nM

Compound: Cn1c(=O)n(C2CCCCC2)c2c3cc(-c4ccc(N)nc4)ccc3ncc21
- IC50 [1]: 832 nM
- IC50 [2]: 1880 nM
- IC50 [3]: 3840 nM

Compound: N#Cc1ccc(-n2c(=O)[nH]c3cnc4ccc(-c5ccc(N)nc5)cc4c32)cc1
- IC50 [1]: 386 nM
- IC50 [2]: 482 nM
- IC50 [3]: > 45000 nM

Compound: O=c1[nH]c2cnc3ccc(-c4cccnc4)cc3c2n1-c1cccc(C(F)(F)F)c1
- IC50 [1]: 2820 nM
- IC50 [2]: 11400 nM
- IC50 [3]: 2250 nM

Compound: Nc1ccc(-c2ccc3ncc4[nH]c(=O)n(C5CCCCC5)c4c3c2)cn1
- IC50 [1]: 1350 nM
- IC50 [2]: 2870 nM
- IC50 [3]: 6500 nM
